Active and inactive are the calls of the source. No cut-off for these calls is given here.

Broadly, the inhibition is the relative decrease from the control value, in per cent. One may read the IC50 as the midpoint of a concentration-inhibition curve.

Assay [1] has as its system Mycolicibacterium smegmatis. Briefly: Antimicrobial activity against Mycobacterium smegmatis ATCC 607. The format is functional.
Another assay concerns Saccharomyces cerevisiae. In words: Antimicrobial activity against Saccharomyces cerevisiae RSKK 251. Type of assay: functional.
For another assay, the system named is Staphylococcus aureus. Briefly: Antimicrobial activity against Staphylococcus aureus ATCC 25923. Type of assay: functional. The method, boiled down:
(§1)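 Compound stocks were 20.000 µg/mL in hexane. DMSO diluted 1:10 served as the solvent control, and ampicillin was the reference drug.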

A further assay concerns Pseudomonas aeruginosa. Briefly: Antimicrobial activity against Pseudomonas aeruginosa ATCC 43288. Type of assay: functional. The method, boiled down:
as §1

In another assay the test system is Enterococcus faecalis. In words: Antimicrobial activity against Enterococcus faecalis ATCC 29212. Type of assay: functional. The method, boiled down:
as §1

The subject of assay [2] is Yersinia pseudotuberculosis. In words: Antimicrobial activity against Yersinia pseudotuberculosis ATCC 911. Type of assay: functional. The method, boiled down:
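Compounds were dissolved in […] as 20.000 µg/mL stocks. Ampicillin (10 µg) was the reference antibacterial, and DMSO diluted 1:10 was the solvent control.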

The subject of assay [3] is Bacillus cereus. In words: Antimicrobial activity against Bacillus cereus 702 Roma. The format is functional. The method, boiled down: as §1
Another assay has as its system Candida albicans. In words: Antimicrobial activity against Candida albicans ATCC 60193. Type of assay: functional.
In assay [4] the target is Urease (Canavalia ensiformis) (UniProt P07374). In words: Inhibition of jack bean urease using urea as substrate assessed as ammonia production at 250 ug/ml after 15 mins relative to control. The method, boiled down:
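Jack bean urease in pH 8.2 buffer (100 mM urea, 0.01 M K2HPO4, 1 mM EDTA, 0.01 M LiCl) was incubated with compound for 15 min at room temperature. Ammonia was measured by the indophenol method (phenol/nitroprusside, then NaOH/NaOCl) at A625 after 20 min. Inhibition % = 100 − (OD test/OD control)×100. […] Thiourea was the standard.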

Assay [5] can be described thus: Inhibition of Bacillus cereus metallo beta-lactamase assessed as nitrocefin substrate hydrolysis after 20 mins. The method, boiled down:
(§2)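 Commercial B. cereus metallo-β-lactamase (1.5 µM solution) was combined with nitrocefin (150 µM solution) and compound in 25 mM PIPES pH 7.0 containing 100 µM ZnSO4. A486 was read continuously for 20 min at 37 °C. Residual activity was taken relative to the no-inhibitor control, in triplicate. Screening used 1 mM final; IC50 came from a concentration series. HgCl2 was the positive control.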

The subject of assay [6] is Bacillus cereus. Briefly: Inhibition of Bacillus cereus metallo beta-lactamase assessed as nitrocefin substrate hydrolysis at 1 mM after 20 mins. The method, boiled down: as §2

Urease (Canavalia ensiformis), sequence (P07374 whole entry, looked up): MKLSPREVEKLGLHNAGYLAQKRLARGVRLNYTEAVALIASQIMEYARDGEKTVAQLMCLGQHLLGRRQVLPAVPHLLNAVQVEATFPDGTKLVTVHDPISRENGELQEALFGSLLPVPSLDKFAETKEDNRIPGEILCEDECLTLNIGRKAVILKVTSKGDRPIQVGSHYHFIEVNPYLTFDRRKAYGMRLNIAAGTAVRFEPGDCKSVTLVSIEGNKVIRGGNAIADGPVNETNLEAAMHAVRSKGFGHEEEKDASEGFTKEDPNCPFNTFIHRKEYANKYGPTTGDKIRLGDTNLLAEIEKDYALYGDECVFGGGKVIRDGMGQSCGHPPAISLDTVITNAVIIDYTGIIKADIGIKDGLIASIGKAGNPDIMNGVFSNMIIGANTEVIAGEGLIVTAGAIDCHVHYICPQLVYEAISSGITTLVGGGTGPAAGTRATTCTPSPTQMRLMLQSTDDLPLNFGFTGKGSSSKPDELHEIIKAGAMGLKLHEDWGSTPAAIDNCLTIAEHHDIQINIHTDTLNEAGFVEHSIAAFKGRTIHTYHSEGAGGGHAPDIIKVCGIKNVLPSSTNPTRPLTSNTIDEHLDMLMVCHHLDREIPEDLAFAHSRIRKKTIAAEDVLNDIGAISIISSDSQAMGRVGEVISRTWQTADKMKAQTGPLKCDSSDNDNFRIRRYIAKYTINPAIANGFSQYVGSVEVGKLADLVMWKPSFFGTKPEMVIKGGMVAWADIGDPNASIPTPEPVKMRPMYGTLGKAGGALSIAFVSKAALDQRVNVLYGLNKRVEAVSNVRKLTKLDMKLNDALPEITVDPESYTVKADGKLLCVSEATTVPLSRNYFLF

Regarding `CN[C@@H]1[C@H](O[C@H]2[C@H](O[C@H]3[C@H](O)[C@@H](O)[C@H](N=C(N)N)[C@@H](O)[C@@H]3N=C(N)N)O[C@@H](C)[C@]2(O)C=O)O[C@@H](CO)[C@H](O)[C@H]1O` [STREPTOMYCIN], in [1], the “inhibition zone (IZ)” value worked out at 35 mm.

As for `O=C1CN(Cc2ccccc2)/C(=N\c2ccc(S(=O)(=O)Cl)cc2)S1`, the “inhibition zone (IZ)” value is recorded as 18 mm in the assay with Saccharomyces cerevisiae; 18 mm with Staphylococcus aureus; 10 mm in the assay on Enterococcus faecalis; 12 mm in assay [1]; 10 mm in the assay on Bacillus cereus [3]; 10 mm with Candida albicans. Moreover, the “inhibition zone (IZ)” value (in the assay with Pseudomonas aeruginosa; in assay [2]) was “inactive” throughout.

With `CC(=O)OCC1=C(C(=O)O)N2C(=O)[C@@H](NS(=O)(=O)c3ccc(NC(=O)Nc4ccccc4)cc3)[C@H]2SC1`, the “inhibition zone (IZ)” value with Saccharomyces cerevisiae was 8 mm; in the assay on Staphylococcus aureus, 15 mm; with Pseudomonas aeruginosa it was 6 mm; with Enterococcus faecalis, 8 mm; in [2], 8 mm; in [1], 10 mm. Besides, the “inhibition zone (IZ)” value in the assay with Bacillus cereus [3] came out at 10 mm; in the assay with Candida albicans it was 8 mm.

For `O=S(=O)(Cl)c1ccc(NC(=S)NCc2ccccc2)cc1`, the “inhibition zone (IZ)” value in the assay with Saccharomyces cerevisiae is 8 mm; in the assay with Staphylococcus aureus, 30 mm; with Pseudomonas aeruginosa it was 20 mm; with Enterococcus faecalis it was 16 mm; in assay [2], 25 mm; in assay [1] it was 17 mm. Further, the “inhibition zone (IZ)” value in the assay on Bacillus cereus [3] came out at 18 mm; with Candida albicans, 8 mm.

With `O=C(Cl)CN1CCN(c2ccc([N+](=O)[O-])cc2F)CC1`, the “inhibition zone (IZ)” value was found to be 30 mm in the assay with Saccharomyces cerevisiae; 15 mm in the assay on Staphylococcus aureus; 8 mm in the assay on Enterococcus faecalis; 8 mm in the assay with Bacillus cereus [3]; 15 mm with Candida albicans. For the same compound, the “inhibition zone (IZ)” value (with Pseudomonas aeruginosa; in [2]; in assay [1]) was “inactive” in each case. In addition, the inhibition in assay [4] was found to be 25%.

In the case of MERCURIC CHLORIDE [listing 1 of 2 here], the half-inhibitory concentration (IC50) in assay [5] turned out to be 93 µM.

For `CC(=O)OCC1=C(C(=O)O)N2C(=O)[C@@H](NS(=O)(=O)c3ccc(NC(=S)Nc4ccccc4)cc3)[C@H]2SC1`, the “inhibition zone (IZ)” value with Saccharomyces cerevisiae was found to be 22 mm; with Staphylococcus aureus, 18 mm; in the assay on Pseudomonas aeruginosa, 8 mm; in the assay with Enterococcus faecalis, 10 mm; in [2], 10 mm; in assay [1] it was 18 mm. Besides, the “inhibition zone (IZ)” value in the assay on Bacillus cereus [3] worked out at 12 mm; with Candida albicans, 14 mm.

As for `O=S(=O)(Cl)c1ccc(/N=c2/sc(-c3ccc(Cl)cc3)cn2Cc2ccccc2)cc1`, the “inhibition zone (IZ)” value worked out at 20 mm in the assay with Saccharomyces cerevisiae; 16 mm in the assay with Staphylococcus aureus; 18 mm in the assay with Enterococcus faecalis; 10 mm in assay [1]; 6 mm with Bacillus cereus [3]; 10 mm in the assay on Candida albicans. The “inhibition zone (IZ)” value (in the assay on Pseudomonas aeruginosa; in assay [2]) was “inactive” in each case.

Turning to MERCURIC CHLORIDE [listing 2 of 2 here], in the assay with Bacillus cereus [6], the inhibition came out at 76%.

`Nc1ccc(S(=O)(=O)Cl)cc1`: the “inhibition zone (IZ)” value amounted to 20 mm with Saccharomyces cerevisiae; 18 mm in the assay with Staphylococcus aureus; 28 mm in the assay with Pseudomonas aeruginosa; 12 mm in the assay on Enterococcus faecalis; 12 mm in assay [2]; 10 mm in assay [1]. Moreover, the figures for the “inhibition zone (IZ)” value in the assay with Bacillus cereus [3] and in the assay with Candida albicans were 15 mm and 13 mm, respectively.

As to `O=S(=O)(Cl)c1ccc(/N=c2/sc(-c3ccc(Cl)cc3)cn2-c2ccccc2)cc1`, the “inhibition zone (IZ)” value in the assay with Saccharomyces cerevisiae was 22 mm; in the assay with Staphylococcus aureus, 18 mm; in the assay with Enterococcus faecalis, 8 mm; in [1], 12 mm; in the assay with Bacillus cereus [3], 8 mm; in the assay on Candida albicans it was 10 mm. The “inhibition zone (IZ)” value (in the assay with Pseudomonas aeruginosa; in assay [2]) was “inactive” throughout. For the same compound, the inhibition in assay [4] was determined as 3%.

For the compound `O=S(=O)(Cl)c1ccc(NC(=S)Nc2ccccc2)cc1`, the entries for the “inhibition zone (IZ)” value in the assay on Saccharomyces cerevisiae, in the assay with Staphylococcus aureus and with Candida albicans were 15 mm, 6 mm and 8 mm, respectively. Besides, the “inhibition zone (IZ)” value (in the assay with Pseudomonas aeruginosa; with Enterococcus faecalis; in assay [2]; in [1]; with Bacillus cereus [3]) was “inactive” in each case. For the same compound, the inhibition in assay [4] came out at 21%.

With `CC(=O)OCC1=C(C(=O)O)N2C(=O)[C@@H](NS(=O)(=O)c3ccc(NC(=O)NCc4ccccc4)cc3)[C@H]2SC1`, the “inhibition zone (IZ)” value in the assay on Saccharomyces cerevisiae was found to be 10 mm; in the assay with Staphylococcus aureus, 18 mm; in the assay with Pseudomonas aeruginosa, 8 mm; in the assay on Enterococcus faecalis, 10 mm; in [2] it was 10 mm; in assay [1] it was 14 mm. Besides, the “inhibition zone (IZ)” value in the assay with Bacillus cereus [3] and in the assay with Candida albicans was 10 mm each time.

Regarding `CC(=O)OCC1=C(C(=O)O)N2C(=O)[C@@H](NS(=O)(=O)c3ccc(N)cc3)[C@H]2SC1`, the “inhibition zone (IZ)” value is 20 mm in the assay with Saccharomyces cerevisiae; 20 mm in the assay on Staphylococcus aureus; 30 mm in the assay with Pseudomonas aeruginosa; 16 mm with Enterococcus faecalis; 12 mm in assay [2]; 12 mm in assay [1]. The results for the “inhibition zone (IZ)” value with Bacillus cereus [3] and with Candida albicans were 18 mm and 14 mm, respectively. In addition, in assay [4], the inhibition was determined as 1%.

Take `CC(=O)OCC1=C(C(=O)O)N2C(=O)[C@@H](NS(=O)(=O)c3ccc(/N=C4/SC(=O)CN4Cc4ccccc4)cc3)[C@H]2SC1`: the “inhibition zone (IZ)” value in the assay on Saccharomyces cerevisiae amounted to 18 mm; with Staphylococcus aureus, 22 mm; with Pseudomonas aeruginosa it was 8 mm; in the assay on Enterococcus faecalis it was 10 mm; in [2] it was 8 mm; in assay [1] it was 16 mm. Also, the “inhibition zone (IZ)” value in the assay on Bacillus cereus [3] is 8 mm; with Candida albicans, 10 mm.

Turning to `CC(=O)OCC1=C(C(=O)O)N2C(=O)[C@@H](NS(=O)(=O)c3ccc(/N=c4/sc(-c5ccc(Cl)cc5)cn4-c4ccccc4)cc3)[C@H]2SC1`, the “inhibition zone (IZ)” value is on record as 14 mm with Saccharomyces cerevisiae; 6 mm in the assay on Pseudomonas aeruginosa; 6 mm in assay [2]; 16 mm in assay [1]; 8 mm with Bacillus cereus [3]; 10 mm in the assay with Candida albicans. For the same compound, the “inhibition zone (IZ)” value in the assay on Staphylococcus aureus and with Enterococcus faecalis was “inactive” throughout. Further, the inhibition in assay [4] is 15%.

`O=C(NCc1ccccc1)Nc1ccc(S(=O)(=O)Cl)cc1`: the “inhibition zone (IZ)” value is on record as 20 mm in the assay with Saccharomyces cerevisiae; 30 mm in the assay on Staphylococcus aureus; 20 mm in the assay with Pseudomonas aeruginosa; 16 mm in the assay on Enterococcus faecalis; 25 mm in assay [2]; 15 mm in assay [1]. Besides, the “inhibition zone (IZ)” value with Bacillus cereus [3] and in the assay with Candida albicans was 18 mm in each case. Moreover, in [4], the inhibition was 23%.

With `O=S(=O)(Cl)c1ccc(/N=c2/oc(-c3ccc(Cl)cc3)cn2Cc2ccccc2)cc1`, the “inhibition zone (IZ)” value in the assay on Saccharomyces cerevisiae is listed as 10 mm; in the assay with Staphylococcus aureus, 18 mm; with Enterococcus faecalis, 8 mm; in assay [1], 12 mm; in the assay with Bacillus cereus [3], 6 mm; in the assay with Candida albicans, 8 mm. Further, the “inhibition zone (IZ)” value (in the assay on Pseudomonas aeruginosa; in assay [2]) was “inactive” each time. Moreover, the inhibition in assay [4] was determined as 21%.

As to `CC(=O)OCC1=C(C(=O)O)N2C(=O)[C@@H](NS(=O)(=O)c3ccc([N+](=O)[O-])cc3)[C@H]2SC1`, the “inhibition zone (IZ)” value (in the assay on Saccharomyces cerevisiae; in [2]; in [1]; in the assay with Candida albicans) was “inactive” each time. The “inhibition zone (IZ)” value with Staphylococcus aureus amounted to 23 mm; with Enterococcus faecalis it was 6 mm; in the assay on Bacillus cereus [3] it was 8 mm. In addition, the figures for the inhibition (in [4]; in the assay with Bacillus cereus [6]) were 28% and 18%, respectively.

Take `CC(=O)OCC1=C(C(=O)O)N2C(=O)[C@@H](NS(=O)(=O)c3ccc(NC(=S)NCc4ccccc4)cc3)[C@H]2SC1`: the “inhibition zone (IZ)” value stood at 10 mm with Saccharomyces cerevisiae; 15 mm in the assay with Staphylococcus aureus; 6 mm with Pseudomonas aeruginosa; 10 mm in the assay on Enterococcus faecalis; 8 mm in assay [2]; 16 mm in assay [1]. Moreover, the “inhibition zone (IZ)” value in the assay with Bacillus cereus [3] and in the assay with Candida albicans was 8 mm in each case.

The values are drawn from ChEMBL document CHEMBL2434823, “Design, synthesis and biological activities of some 7-aminocephalosporanic acid derivatives” (Eur J Med Chem, 2013).
